Experimental data published in PMC3428850 (Molecular cancer therapeutics, 2012).
Blank lines part the entries; values can stand above or below the molecule they belong to.

What was measured:
PI-3K = assay: PI-3K-dependent AKT phosphorylation; assay type: cell-based, human; details: read-out: IC50 PI-3K-mediated AKT phosphorylation; MCF7 cells, IGF-1 stimulated
Summary of the method: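 MCF7 cells in RPMI 1640/10% FBS. Exposed to a concentration range of test compound for 1 h, then 50 ng/ml IGF-1 for 30 min. Western blot of AKT Ser473 relative to total AKT. Rise above unstimulated baseline in treated cells expressed as % of the rise in control cells. Mean of three independent experiments fitted to a sigmoidal dose-response curve for IC50.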

LoVo cells = assay: clonogenic survival assay; assay type: cell-based, human
Summary of the method: (§1)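 Cells in RPMI 1640/10% FBS were exposed in 6-well plates for 16 h to etoposide or doxorubicin with or without test compound (1 μM), or to test compound alone. Cells then harvested and reseeded in drug-free medium. Colonies stained with crystal violet after 10-14 days and counted automatically. Fold enhancement = survival with cytotoxic alone / survival with cytotoxic + 1 μM test compound. Means ± SD, n = 3.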

MDA-MB-231 cells = assay: clonogenic survival assay; assay type: cell-based, human
Summary of the method: as §1

T47D cells = assay: clonogenic survival assay; assay type: cell-based, human
Summary of the method: as §1

M059J cells = assay: clonogenic survival assay, DNA-PKcs-deficient cells; assay type: cell-based, human; details: clonogenic survival
Summary of the method: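 Human glioblastoma M059J cells (DNA-PKcs-deficient) and M059-Fus-1 cells (chromosome 8 transfected; G-418 200 μg/ml) in DMEM/10% FBS. Etoposide or doxorubicin alone or with 1 μM test compound, or test compound alone, for 16 h. Reseeded drug-free. Crystal violet colony counts after 10-14 days. Fold enhancement as survival ratio. Means ± SD, n = 3.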

SW620 cells = assay: clonogenic survival assay; assay type: cell-based, human
MCF7 cells = assay: clonogenic survival assay; assay type: cell-based, human
Summary of the method: as §1

MCF7 xenografts = assay: anti-tumour efficacy study, MCF7 xenografts; assay type: in vivo; details: MCF7 tumour-bearing mice
SW620 xenografts = assay: anti-tumour efficacy study, SW620 xenografts; assay type: in vivo, mice
Summary of the method: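 Female athymic CD1-nu/nu mice with s.c. SW620, n = 5/group, treated once tumours were palpable (~5 × 5 mm, day 8-10). Controls: saline i.p. daily. Test compound 10 mg/kg i.p. for 5 days. Etoposide phosphate 11.35 mg/kg i.p. (10 mg/kg etoposide) daily × 5. Combination: test compound i.p. once or twice daily × 5, first dose just before etoposide. Caliper volume a²×b/2; median RTV (day 0 = 1); time to RTV4.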

V3 cells = assay: clonogenic survival assay, DNA-PKcs-deficient cells; assay type: cell-based, Chinese hamster; details: clonogenic survival
Summary of the method: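 Chinese hamster ovary V3 cells (DNA-PKcs-deficient) and V3-YAC cells (human DNA-PKcs on YAC; kept under G-418 500 μg/ml) in RPMI 1640/10% FBS. Etoposide alone or with 1 μM test compound, or test compound alone, for 16 h. Reseeded drug-free. Crystal violet colony counts after 10-14 days. Fold enhancement as survival ratio. Means ± SD of 3 independent experiments.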

[1] = 100 nM doxorubicin with or without 1 μM KU-0060648, 16 hr
[2] = 1 μM etoposide with or without 1 μM KU-0060648, 16 hr

IC50 (PI-3K): 3.9 ± 3.5 µM
SMILES: O=c1cc(N2CCOCC2)oc2c(-c3cccc4c3sc3ccccc34)cccc12 [NU7441, reference compound]

SMILES: COc1cccc2c1C(=O)c1c(O)c3c(c(O)c1C2=O)C[C@@](O)(C(=O)CO)C[C@@H]3O[C@H]1C[C@H](N)[C@H](O)[C@H](C)O1 [doxorubicin, reference compound]
survival (clonogenic) (LoVo cells; [1]): 1.4±0.9 | survival (clonogenic) (MDA-MB-231 cells; MDA-MB-231, 100 nM doxorubicin with or without 1 μM KU-0060648, 16 hr): 1.8±0.6 | survival (clonogenic) (T47D cells; [1]): 9.0±3.2 | fold more sensitive, DNA-PKcs-deficient M059J versus M059-Fus-1 cells (M059J cells): approximately 23 fold | survival (clonogenic) (SW620 cells; SW620, 100 nM doxorubicin with or without 1 μM KU-0060648, 16 hr): 0.06±0.06 | survival (clonogenic) (MCF7 cells; MCF7, 100 nM doxorubicin with or without 1 μM KU-0060648, 16 hr): 42.3±13

SMILES: COc1cc([C@@H]2c3cc4c(cc3[C@@H](O[C@@H]3O[C@@H]5CO[C@@H](C)O[C@H]5[C@H](O)[C@H]3O)[C@H]3COC(=O)[C@H]23)OCO4)cc(OC)c1OP(=O)(O)O [etoposide phosphate, reference compound]
maximum body weight loss (MCF7 xenografts): 3% | maximum body weight loss (SW620 xenografts; SW620 tumour-bearing mice): no body weight loss | time to RTV4 (median) (SW620 xenografts; SW620 xenografts, single agent or combination with once daily KU-0060648): 6.5 days

SMILES: COc1cc([C@@H]2c3cc4c(cc3[C@@H](O[C@@H]3O[C@@H]5CO[C@@H](C)O[C@H]5[C@H](O)[C@H]3O)[C@H]3COC(=O)[C@H]23)OCO4)cc(OC)c1O [etoposide, reference compound]
survival (clonogenic) (LoVo cells; [2]): 3.5±0.5 | survival (clonogenic) (MDA-MB-231 cells; MDA-MB-231, 1 μM etoposide with or without 1 μM KU-0060648, 16 hr): 16±10 | survival (clonogenic) (T47D cells; [2]): 24±4 | fold more sensitive, DNA-PKcs-deficient M059J versus M059-Fus-1 cells (M059J cells): approximately 2.5 fold | survival (clonogenic) (SW620 cells; SW620, 1 μM etoposide with or without 1 μM KU-0060648, 16 hr): 4.7±2.0 | fold more sensitive, DNA-PKcs-deficient V3 versus V3-YAC cells (V3 cells): approximately 3 fold | survival (clonogenic) (MCF7 cells; MCF7, 1 μM etoposide with or without 1 μM KU-0060648, 16 hr): 23±9
